Consider three molecules from ChEMBL document CHEMBL1124427, “Studies on prodrugs. 11. Synthesis and antimicrobial activity of N-[(4-methyl-5-methylene-2-oxo-1,3-dioxolan-4-yl)oxy]norfloxacin ” (J Med Chem, 1989).

The nature of data set [1]: Area under curve value of compound per hour after oral administration. Format: ADME. The procedure, abridged:
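Mice were dosed orally at the equivalent of 50 mg/kg NFLX, suspended in 0.5% sodium (carboxymethyl)cellulose. They were killed by bleeding at 0.25, 0.5, 1.0, 2.0, 3.0 and 4.0 h. Serum NFLX was measured by HPLC with UV detection at 280 nm, and AUC was expressed in µg/mL per h.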

Data set [2] concerns Escherichia coli. The data set is described as follows: Oral efficacy of compound after peroral administration on systemic infection by Escherichia coli KC-14. It is filed as functional. In outline: (§1)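 Groups of five male ddY mice (20 ± 2 g) were given 0.5 mL of bacteria intraperitoneally at 10 or 100 times the 50% lethal dose. One hour after infection they were treated orally with compound suspended in 0.5% sodium (carboxymethyl)cellulose. Survival was scored at 1 week, and ED50 is given with 95% confidence limits.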

The subject of data set [3] is Escherichia coli. The data set is described as follows: Oral efficacy of compound after peroral administration on systemic infection by Escherichia coli KC-14 in rat. Format: functional.
Data set [4] deals with Escherichia coli. Kind of data set: (§2) Minimum inhibitory concentration tested against Escherichia coli KC-14. It is filed as functional. The procedure, abridged:
(§3)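 Agar dilution used serial 2-fold dilutions in Mueller-Hinton agar, with plate concentrations of 0.006–100 µg/mL and an inoculum of about 10^8 cfu/mL.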

The subject of another data set is Klebsiella pneumoniae. The data set is described as follows: Minimum inhibitory concentration tested against Klebsiella pneumoniae PC1602. It is filed as functional. In outline: as §3
Another data set has as its system Proteus vulgaris. Kind of data set: Minimum inhibitory concentration tested against Proteus vulgaris OX-19. Format: functional. The procedure, abridged: as §3
The subject of data set [5] is Pseudomonas aeruginosa. The data set is described as follows: Oral efficacy of compound after peroral administration on systemic infection by Pseudomonas aeruginosa E-2. Format: functional. The procedure, abridged:
as §1

Data set [6] relates to Pseudomonas aeruginosa. Kind of data set: Minimum inhibitory concentration tested against Pseudomonas aeruginosa E-2. Format: functional. In outline:
as §3

Data set [7] can be described thus: Lethal dose of compound after peroral administration in rats. It is filed as toxicity, organism-based. The following applies: rat, in vivo, po. The procedure, abridged:
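Each compound was given orally as a suspension in 0.5% CMC. Deaths were counted over 1 week, and LD50 was calculated by the method of Weil.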

The test system of data set [8] is Staphylococcus aureus. The data set is described as follows: Oral efficacy of compound after peroral administration on systemic infection by Staphylococcus aureus IID803. Format: functional. The procedure, abridged:
as §1

Data set [9] deals with Staphylococcus aureus. Kind of data set: Minimum inhibitory concentration tested against Staphylococcus aureus FDA207PJC-1. Format: functional. The procedure, abridged:
as §3

For another data set, the system named is Serratia marcescens. Kind of data set: Minimum inhibitory concentration tested against Serratia marcescens LAM 1184. Format: functional. The procedure, abridged: as §3
The next data set has as its system Bacillus subtilis. The data set is described as follows: Minimum inhibitory concentration tested against Bacillus subtilis ATCC 6633. Format: functional. The procedure, abridged:
as §3

Data set [10] deals with Escherichia coli. The data set is described as follows: Effective dose of compound against Escherichia coli KC-14 in mice after oral administration.
For data set [11], the system named is Escherichia coli. Described as §2. Format: functional. The procedure, abridged: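 MIC by serial 2-fold agar dilution on Mueller-Hinton agar, with an inoculum of about 10^8 cfu/mL and plate concentrations of 0.006–100 μg/mL.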
This is another data set of the same source.

Data set [12] deals with Escherichia coli. The data set is described as follows: Effective dose of compound against Escherichia coli KC-14 in mice after oral administration. The source holds these as a separate data set.

Values after ≈ are worked out from the molar mass of the structure shown.

Broadly, the AUC is the area under the concentration-time curve, a measure of exposure. The term ED50 denotes the dose at which the effect has come halfway, by size or by number of responders. Low readings indicate greater potency, high ones weaker potency. The MIC is the smallest concentration in the dilution series that meets the test's criterion for growth inhibition. A lower MIC goes with greater potency. The LD50 is the dose at which mortality reaches 50%. A high value points to lower toxicity. Molecule `C=C1OC(=O)OC1(C)ON1CCN(c2cc3c(cc2F)c(=O)c(C(=O)O)cn3CC)CC1` (stereo not given) came in with an AUC in data set [1] of 5.4 µg·h/mL. The ED50 was 1.31 mg/kg with Escherichia coli [2]; 2.68 mg/kg in the data set with Escherichia coli [3]; 17.7 mg/kg in the data set on Pseudomonas aeruginosa [5]; 70.7 mg/kg in the data set on Staphylococcus aureus [8]; 1.31 mg/kg with Escherichia coli [10]. The MIC was determined as 1.56 µg/mL (≈ 3.49 µM) against Escherichia coli [4]; 0.1 µg/mL (≈ 0.224 µM) in the data set with Klebsiella pneumoniae; 0.05 µg/mL (≈ 0.112 µM) against Proteus vulgaris; 6.25 µg/mL (≈ 14 µM) against Pseudomonas aeruginosa [6]; 0.78 µg/mL (≈ 1.74 µM) against Staphylococcus aureus [9]; 3.12 µg/mL (≈ 6.97 µM) in the data set on Serratia marcescens. This molecule also registered a minimal inhibitory concentration (MIC) against Bacillus subtilis of 0.19 µg/mL (≈ 0.425 µM). This molecule also had a 50% lethal dose (LD50) in [7] above 4000 mg/kg.

As for `CCn1cc(C(=O)O)c(=O)c2cc(F)c(N3CCN(Cc4oc(=O)oc4C)CC3)cc21`, the AUC in [1] is 5.7 µg·h/mL. Besides, the ED50 in the data set with Escherichia coli [2] stood at 1.93 mg/kg; with Escherichia coli [3], 6.16 mg/kg; in the data set on Pseudomonas aeruginosa [5], 20.3 mg/kg; in the data set on Staphylococcus aureus [8] it was 93.3 mg/kg; with Escherichia coli [12] it was 1.93 mg/kg. For the same molecule, the MIC was found to be 0.2 µg/mL (≈ 0.464 µM) against Escherichia coli [11]; 0.1 µg/mL (≈ 0.232 µM) against Klebsiella pneumoniae; 0.1 µg/mL (≈ 0.232 µM) with Proteus vulgaris; 1.56 µg/mL (≈ 3.62 µM) against Pseudomonas aeruginosa [6]; 0.39 µg/mL (≈ 0.904 µM) in the data set with Staphylococcus aureus [9]; 0.39 µg/mL (≈ 0.904 µM) in the data set on Serratia marcescens. The molecule also yielded an MIC against Bacillus subtilis of 0.19 µg/mL (≈ 0.44 µM). The molecule also registered a median lethal dose (LD50) in data set [7] above 4000 mg/kg.

As for `CCn1cc(C(=O)O)c(=O)c2cc(F)c(N3CCNCC3)cc21` [NORFLOXACIN], in data set [1], the AUC turned out to be 1.8 µg·h/mL. Besides, the ED50 in the data set on Escherichia coli [2] stood at 3.15 mg/kg; with Pseudomonas aeruginosa [5], 77.1 mg/kg; in the data set with Escherichia coli [12], 3.13 mg/kg. For the same molecule, the MIC against Escherichia coli [11] is 0.1 µg/mL (≈ 0.313 µM); with Klebsiella pneumoniae, 0.05 µg/mL (≈ 0.157 µM); against Proteus vulgaris, 0.05 µg/mL (≈ 0.157 µM); in the data set with Pseudomonas aeruginosa [6], 0.39 µg/mL (≈ 1.22 µM); in the data set with Staphylococcus aureus [9], 0.19 µg/mL (≈ 0.595 µM); against Serratia marcescens, 0.19 µg/mL (≈ 0.595 µM). The same molecule returned an MIC with Bacillus subtilis of 0.19 µg/mL (≈ 0.595 µM). In addition, in data set [7], the LD50 was above 4000 mg/kg.
